According to ChEMBL document CHEMBL2321786, “Paclitaxel is an inhibitor and its boron dipyrromethene derivative is a fluorescent recognition agent for botulinum neurotoxin subtype A” (J Med Chem, 2013):
Activity calls are given as the source filed them. No cut-off for these calls is given here.

Key:
[1] = target: Botulinum neurotoxin type A (Clostridium botulinum) (UniProt P0DPI0); assay: Binding affinity to nonactivated whole Clostridium botulinum biotinylated neurotoxin A in streptavidin-coated magnetic beads using [14C] labeled compound at 50 uM relative to control
[2] = target: Botulinum neurotoxin type A (Clostridium botulinum) (UniProt P0DPI0); assay: Binding affinity to Clostridium botulinum recombinant biotinylated neurotoxin A light chain incubated for 15 mins by scintillation proximity assay
How it was run: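 Scintillation proximity binding: [3H]paclitaxel at each concentration incubated with 7 nM biotinylated light chain for 15 min at room temperature. Streptavidin-coated polyvinyltoluene SPA beads (2 mg/mL) then added. Run in triplicate, read at 1 h intervals by scintillation counting. Counts corrected for nonspecific binding/nonproximity effects.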

[3] = target: Botulinum neurotoxin type A (Clostridium botulinum, UniProt P0DPI0); assay: Inhibition of Clostridium botulinum recombinant neurotoxin A light chain using SNAPtide as substrate after 1 hr by FRET assay
How it was run: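 IC50 from a FRET dose-response: 10 nM light chain preincubated 30 min with inhibitor at 37 °C before adding SNAPtide (8 μM final). Fluorescence read at ex 490/em 523 nm and expressed relative to uninhibited cleavage. Triplicate wells with DMSO controls. IC50 from four-parameter nonlinear regression over two independent experiments.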

[4] = target: Botulinum neurotoxin type A (Clostridium botulinum) (UniProt P0DPI0); assay: Inhibition of Clostridium botulinum recombinant neurotoxin A light chain using SNAPtide as substrate at 10 uM after 1 hr by FRET assay relative to control
How it was run: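 Single-point FRET at 10 μM ligand: 10 nM light chain, 8 μM SNAPtide, pH 8.2, 37 °C, 1 h incubation, triplicate. Cleavage read at ex 490/em 523 nm. Percent inhibition calculated against uninhibited cleavage at the same substrate and enzyme levels.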

[5] = target: Botulinum neurotoxin type A (Clostridium botulinum) (UniProt P0DPI0); assay: Binding affinity to nonactivated whole Clostridium botulinum biotinylated neurotoxin A in streptavidin-coated magnetic beads using [14C] labeled compound at 25 uM relative to control
[6] = target: Botulinum neurotoxin type A (Clostridium botulinum) (UniProt P0DPI0); assay: Binding affinity to nonactivated whole Clostridium botulinum biotinylated neurotoxin A in streptavidin-coated magnetic beads at 10 uM after 1 hr by fluorescence intensity assay relative to control
[7] = target: Botulinum neurotoxin type A (Clostridium botulinum) (UniProt P0DPI0); assay: Binding affinity to nonactivated whole Clostridium botulinum biotinylated neurotoxin A in streptavidin-coated magnetic beads using [14C] labeled compound at 10 uM relative to control

Sequence of Botulinum neurotoxin type A (Clostridium botulinum) (P0DPI0 2-448 limits assumed): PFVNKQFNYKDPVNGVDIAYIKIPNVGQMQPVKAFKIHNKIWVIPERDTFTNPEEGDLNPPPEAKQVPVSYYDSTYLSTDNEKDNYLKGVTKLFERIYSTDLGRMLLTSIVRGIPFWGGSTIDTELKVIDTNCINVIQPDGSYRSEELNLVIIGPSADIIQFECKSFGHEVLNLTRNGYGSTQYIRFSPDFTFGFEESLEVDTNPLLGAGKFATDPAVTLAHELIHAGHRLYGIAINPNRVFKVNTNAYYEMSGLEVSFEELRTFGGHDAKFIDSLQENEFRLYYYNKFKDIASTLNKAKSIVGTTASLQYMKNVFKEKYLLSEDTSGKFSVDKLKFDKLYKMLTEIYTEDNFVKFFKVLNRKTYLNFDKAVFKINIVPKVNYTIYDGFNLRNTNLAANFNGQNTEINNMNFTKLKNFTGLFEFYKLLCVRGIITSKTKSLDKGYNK
Sequence of Botulinum neurotoxin type A (P0DPI0 2-448 limits assumed): as above

Structure (SMILES)	inhibition [4]	Activity [6]	further results
CC(=O)O[C@H]1C(=O)[C@@]2(C)[C@H]([C@H](OC(=O)c3ccccc3)[C@]3(O)C[C@H](OC(=O)[C@H](O)[C@@H](NC(=O)c4ccccc4)c4ccccc4)C(C)=C1C3(C)C)[C@]1(OC(C)=O)CO[C@@H]1C[C@@H]2O [PACLITAXEL]	85%		Activity [1]: 7%; Activity [2]: Active; IC50 [3]: 5.2 µM; Activity [5]: 7%
CC(=O)O[C@H]1C(=O)[C@@]2(C)[C@H]([C@H](OC(=O)c3ccccc3)[C@]3(O)C[C@H](OC(=O)[C@H](O)[C@@H](NC(=O)CCC4=[N+]5C(C=C4)Cc4ccc(/C=C/c6ccccc6)n4[B-]5(F)F)c4ccccc4)C(C)=C1C3(C)C)[C@]1(OC(C)=O)CO[C@@H]1C[C@@H]2O (stereo partly drawn)		46%	
N[C@@H](CCCc1c(CC[C@H](N)C(=O)O)c[n+](CCCC[C@H](N)C(=O)O)cc1CC[C@H](N)C(=O)O)C(=O)[O-]	25%		
Nc1nc(N)c2nc(CNc3ccc(C(=O)N[C@@H](CCC(=O)O)C(=O)O)cc3)cnc2n1	11%		
CC[C@@]1([C@@H]2O[C@@H]([C@H]3O[C@@](O)(CO)[C@H](C)C[C@@H]3C)C[C@@H]2C)CC[C@H]([C@]2(C)CC[C@]3(C[C@H](O)[C@@H](C)[C@@H]([C@@H](C)[C@@H](OC)[C@H](C)C(=O)O)O3)O2)O1	38%		
CC(=O)O[C@H]1C(=O)[C@@]2(C)[C@H]([C@H](OC(=O)c3ccccc3)[C@]3(O)C[C@H](OC(=O)[C@H](O)[C@@H](NC(=O)CCC4=[N+]5C(C=C4)Cc4c(C)cc(C)n4[B-]5(F)F)c4ccccc4)C(C)=C1C3(C)C)[C@]1(OC(C)=O)CO[C@@H]1C[C@@H]2O (stereo partly drawn)		22%	
OCC1(O)OC[C@@H](O)[C@@H](O)[C@@H]1O (stereo partly drawn)	0%		Activity [7]: 5%
CC(=O)O[C@H]1C(=O)[C@]2(C)[C@@H](OC(=O)CCNC(=O)c3ccc(-c4c5cc(F)c(=O)cc-5oc5cc(O)c(F)cc45)c(C(=O)O)c3)C[C@H]3OC[C@@]3(OC(C)=O)[C@H]2[C@H](OC(=O)c2ccccc2)[C@]2(O)C[C@H](OC(=O)[C@H](O)[C@@H](NC(=O)c3ccccc3)c3ccccc3)C(C)=C1C2(C)C		4%	
